Assay results taken from ChEMBL document CHEMBL1128501, “Synthesis and biological evaluation of 14-alkoxymorphinans. 11. 3-Hydroxycyprodime and analogues: opioid antagonist profile in comparison to cyprodime” (J Med Chem, 1995).

How the values were obtained:
[1] = target: T1, Mu-type opioid receptor (Cavia porcellus, UniProt P97266); assay: Binding affinity was evaluated by measuring the ability to displace [3H]DAMGO radioligand binding from Opioid receptor mu 1 in guinea pig brain membranes; format: cell membranes, Membrane
How it was run: (§1)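 Radioligand displacement in guinea pig brain homogenates in 50 mM Tris-HCl, pH 7.4, for 40 min at 25 °C. Radioligands were [3H]DAMGO for μ, [3H]U69593 for κ and [3H]DPDPE for δ sites. Result given as Ki.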

[2] = target: T2, Kappa-type opioid receptor (Cavia porcellus, UniProt P41144); assay: […] binding affinity was evaluated by measuring the ability to displace [3H]U-69593 radioligand binding from Opioid receptor kappa 1 in guinea pig brain membranes; set-up: species or system Membrane; how it was run: as §1
[3] = target: Kappa-type opioid receptor (Mus musculus) (UniProt P33534); assay: Binding affinity was evaluated by measuring the ability to displace CI977 radioligand binding from Opioid receptor kappa 1 in mouse vas deferens preparation
How it was run: (§2)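 Electrically stimulated isolated mouse vas deferens. Test compound was given as antagonist against agonist-induced responses: DAMGO for μ, DPDPE for δ, and CI977 or other κ agonists for κ. Ke = [antagonist]/(DR − 1), where DR is the ratio of equiactive agonist concentrations with and without antagonist.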

[4] = target: Delta-type opioid receptor (Mus musculus) (UniProt P32300); assay: Binding affinity was evaluated by measuring the ability to displace DPDPE radioligand binding from delta opioid receptor in mouse vas deferens preparation; how it was run: as §2
[5] = target: Mu-type opioid receptor (Mus musculus) (UniProt P42866); assay: Binding affinity was evaluated by measuring the ability to displace [3H]-DAMGO radioligand binding from Opioid receptor mu 1 in mouse vas deferens preparation; how it was run: as §2
[6] = target: T2, Kappa-type opioid receptor; assay: Binding affinity was evaluated by measuring the ability to displace [3H]U-69593 radioligand binding from Opioid receptor kappa 1 in guinea pig brain membranes; format: cell membranes, Membrane; how it was run: as §1
[7] = target: T1, Mu-type opioid receptor; assay: […] binding affinity was evaluated by measuring the ability to displace [3H]DAMGO radioligand binding from Opioid receptor mu 1 in guinea pig brain membranes; set-up: species or system Membrane; how it was run: as §1
[8] = target: Kappa-type opioid receptor (Mus musculus) (UniProt P33534); assay: Binding affinity was evaluated by measuring the ability from displace CI977 radioligand binding to Opioid receptor kappa 1 in mouse vas deferens preparation; how it was run: as §2
[9] = target: Mu-type opioid receptor (Mus musculus) (UniProt P42866); assay: […] binding affinity was evaluated by measuring the ability from displace [3H]DAMGO radioligand binding to mu opioid receptor in mouse vas deferens preparation; how it was run: as §2
[10] = target: Kappa-type opioid receptor (Mus musculus) (UniProt P33534); assay: Binding affinity for kappa opioid receptor against agonist (dynorphine) in mouse vas deferens; format: tissue-based; how it was run: as §2
[11] = target: Delta-type opioid receptor (Mus musculus) (UniProt P32300); assay: Binding affinity was evaluated by measuring the ability from displace DPDPE radioligand binding from delta opioid receptor in mouse vas deferens preparation; how it was run: as §2
[12] = target: Kappa-type opioid receptor (Mus musculus) (UniProt P33534); assay: Binding affinity for kappa opioid receptor against agonist (U-69,593) in mouse vas deferens preparation; how it was run: as §2
[13] = target: Kappa-type opioid receptor (Cavia porcellus) (UniProt P41144); assay: Binding affinity for kappa opioid receptor against agonist (ethylketocyclazocine) in guinea pig ileum preparations; format: tissue-based
How it was run: (§3)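 Myenteric-plexus longitudinal muscle of guinea pig ileum. Test compound was given as antagonist against κ agonist responses. Ke = [antagonist]/(DR − 1), where DR is the ratio of equiactive agonist concentrations with and without antagonist, from separate determinations.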

[14] = target: Kappa-type opioid receptor (Cavia porcellus) (UniProt P41144); assay: Binding affinity for kappa opioid receptor against agonist (CI977) in guinea pig ileum preparations; format: tissue-based; how it was run: as §3
[15] = target: Kappa-type opioid receptor (Mus musculus) (UniProt P33534); assay: Binding affinity for kappa opioid receptor against agonist (CI977) in mouse vas deferens preparation; how it was run: as §2
[16] = target: Kappa-type opioid receptor (Cavia porcellus) (UniProt P41144); assay: Binding affinity for kappa opioid receptor against agonist (U-69,593) in guinea pig ileum preparations; format: tissue-based; how it was run: as §3
[17] = target: Kappa-type opioid receptor (Cavia porcellus) (UniProt P41144); assay: Binding affinity for kappa opioid receptor against agonist (trifluadom) in guinea pig ileum preparations; format: tissue-based; how it was run: as §3
[18] = target: Kappa-type opioid receptor (Mus musculus) (UniProt P33534); assay: Binding affinity for kappa opioid receptor against agonist (ethylketocyclazocine) in mouse vas deferens; format: tissue-based; how it was run: as §2

Kappa-type opioid receptor (Mus musculus), sequence (P33534 whole entry): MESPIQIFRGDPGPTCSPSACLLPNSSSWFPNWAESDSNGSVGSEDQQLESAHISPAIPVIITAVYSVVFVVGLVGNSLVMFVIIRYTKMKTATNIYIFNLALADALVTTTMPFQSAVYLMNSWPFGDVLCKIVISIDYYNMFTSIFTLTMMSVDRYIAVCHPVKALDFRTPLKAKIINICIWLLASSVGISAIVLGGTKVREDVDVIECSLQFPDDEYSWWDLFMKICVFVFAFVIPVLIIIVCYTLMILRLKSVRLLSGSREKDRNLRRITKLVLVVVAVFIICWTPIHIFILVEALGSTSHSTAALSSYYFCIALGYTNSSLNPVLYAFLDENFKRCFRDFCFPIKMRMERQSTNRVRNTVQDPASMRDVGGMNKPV
T2 sequence (P41144 whole entry): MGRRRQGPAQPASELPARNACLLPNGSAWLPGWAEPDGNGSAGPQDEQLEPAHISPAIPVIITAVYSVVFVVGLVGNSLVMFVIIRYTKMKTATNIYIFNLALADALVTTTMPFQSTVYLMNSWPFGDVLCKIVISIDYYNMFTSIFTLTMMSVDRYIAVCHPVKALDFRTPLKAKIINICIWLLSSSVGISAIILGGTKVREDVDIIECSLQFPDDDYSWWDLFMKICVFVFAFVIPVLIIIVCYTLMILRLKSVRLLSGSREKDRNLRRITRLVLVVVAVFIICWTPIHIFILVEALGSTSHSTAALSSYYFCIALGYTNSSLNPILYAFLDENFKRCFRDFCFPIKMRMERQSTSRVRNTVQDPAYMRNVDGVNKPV
Kappa-type opioid receptor (Cavia porcellus), sequence (P41144 whole entry): as above
Mu-type opioid receptor (Mus musculus), sequence (P42866 whole entry): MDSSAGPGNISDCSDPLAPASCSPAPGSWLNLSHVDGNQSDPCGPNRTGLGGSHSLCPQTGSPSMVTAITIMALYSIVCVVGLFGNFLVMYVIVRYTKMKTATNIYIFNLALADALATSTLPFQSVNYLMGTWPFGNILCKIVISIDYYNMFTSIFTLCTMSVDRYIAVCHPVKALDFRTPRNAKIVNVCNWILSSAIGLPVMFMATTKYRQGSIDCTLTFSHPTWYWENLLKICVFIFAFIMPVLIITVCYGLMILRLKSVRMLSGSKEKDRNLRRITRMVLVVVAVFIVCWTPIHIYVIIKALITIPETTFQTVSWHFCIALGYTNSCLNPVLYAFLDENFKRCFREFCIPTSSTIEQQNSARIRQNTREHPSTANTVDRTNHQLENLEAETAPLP
T1 sequence (P97266 whole entry): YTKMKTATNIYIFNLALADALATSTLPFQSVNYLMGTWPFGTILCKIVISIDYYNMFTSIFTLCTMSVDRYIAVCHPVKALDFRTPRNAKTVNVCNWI
Delta-type opioid receptor (Mus musculus), sequence (P32300 whole entry): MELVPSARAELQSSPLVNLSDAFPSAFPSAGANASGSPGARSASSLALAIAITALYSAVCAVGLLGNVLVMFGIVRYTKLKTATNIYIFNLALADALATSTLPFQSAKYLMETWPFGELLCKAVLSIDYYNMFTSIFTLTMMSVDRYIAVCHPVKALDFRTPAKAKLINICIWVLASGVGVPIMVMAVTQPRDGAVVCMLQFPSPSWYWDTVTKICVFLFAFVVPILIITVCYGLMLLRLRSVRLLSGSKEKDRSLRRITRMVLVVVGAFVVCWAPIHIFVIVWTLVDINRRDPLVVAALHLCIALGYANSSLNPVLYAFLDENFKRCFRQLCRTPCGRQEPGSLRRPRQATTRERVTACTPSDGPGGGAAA

| Compound | Ki [1] | Ki [2] | Ke [3] | Ke [4] | Ke [5] | Ki [6] | Ki [7] | also measured |
| --- | --- | --- | --- | --- | --- | --- | --- | --- |
| CCO[C@@]12CCC(=O)CC13CCN(CC1CC1)C2Cc1ccc(O)c(OC)c13 (stereo not given in full) | 0.00142 µM | 0.00546 µM | 233 nM | 106 nM | 2.92 nM |  |  |  |
| CCCCOc1c(O)ccc2c1C13CCN(CC4CC4)C(C2)[C@]1(OC)CCC(=O)C3 (stereo not given in full) |  |  | 174 nM | > 10000 nM | 24.9 nM | 0.013 µM | 0.0109 µM |  |
| COc1c(O)ccc2c1C13CCN(CC4CC4)C(C2)[C@]1(O)CCC(=O)C3 (stereo not given in full) |  |  | 243 nM | 8920 nM | 93.8 nM | 0.023 µM | 0.0544 µM |  |
| COc1c(O)ccc2c1C13CCN(CC4CC4)C(C2)[C@]1(OC)CCC(=O)C3 (stereo not given in full) | 0.00615 µM |  |  |  |  | 0.00418 µM |  | Ke [8]: 368 nM; Ke [9]: 5.62 nM; Ke [10]: 450 nM; Ke [11]: 316 nM; Ke [12]: 354 nM; Ke [13]: 3.95 nM; Ke [14]: 284 nM; Ke [15]: 368 nM; Ke [16]: 97.5 nM; Ke [17]: 1010 nM; Ke [18]: 910 nM |
| COc1cccc2c1[C@]13CCN(CC4CC4)[C@H](C2)[C@]1(OC)CCC(=O)C3 [CYPRODIME] | 0.0237 µM | 0.105 µM |  |  |  |  |  |  |
| C=CCN1CCC23CC(=O)CC[C@@]2(OC)C1Cc1ccc(O)c(OC)c13 (stereo not given in full) | 0.00729 µM | 0.0254 µM | 4.67 nM | 2270 nM | 4.6 nM |  |  |  |
